Experiments:
[1] = molecular target: Major prion protein (Homo sapiens) (UniProt P04156); assay: Binding affinity to human PrPC at 40 uM
Procedure, shortened: (§1)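 SPR at 25 °C, 30 µL/min. Each PrPC form was amine-coupled at 2 µg/mL onto a CM5 dextran chip via NHS/EDC, with ethanolamine block; flow cell 1 served as control. Ligand at 40 µM, 1 min association, 3 min dissociation, with DMSO calibration. Binding expressed as %RU_max, normalised for immobilised RU and molecular weights.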

[2] = molecular target: Major prion protein (Homo sapiens) (UniProt P04156); assay: Binding affinity to truncated human PrPC at 40 uM; procedure, shortened: as §1
[3] = molecular target: Major prion protein (Mus musculus) (UniProt P04925); assay: Binding affinity to mouse PrPC at 40 uM; procedure, shortened: as §1
Chain of Major prion protein (Mus musculus) (P04925 whole entry): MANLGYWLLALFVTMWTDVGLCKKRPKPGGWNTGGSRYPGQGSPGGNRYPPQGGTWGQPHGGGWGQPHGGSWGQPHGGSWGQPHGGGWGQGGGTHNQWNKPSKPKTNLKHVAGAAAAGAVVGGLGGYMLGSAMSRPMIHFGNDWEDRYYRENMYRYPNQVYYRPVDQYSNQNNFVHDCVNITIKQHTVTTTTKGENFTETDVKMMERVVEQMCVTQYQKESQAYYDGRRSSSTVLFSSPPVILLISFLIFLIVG

## N#Cc1c(N)nc(Sc2ccc(O)cc2)c(C#N)c1-c1ccc(O)c(F)c1
[1]
  RUmax: 44.2%
[2]
  RUmax: 28%
[3]
  RUmax: 53.8%

## COC(=O)c1ccc(-c2c(C#N)c(N)nc(Sc3ccc(O)cc3)c2C#N)cc1
[1]
  RUmax: 0%
[2]
  RUmax: 0%
[3]
  RUmax: 0%

## N#Cc1c(N)nc(Sc2ccc(O)cc2)c(C#N)c1-c1cccc(O)c1
[1]
  RUmax: 34%
[2]
  RUmax: 23.1%
[3]
  RUmax: 43.1%

## COc1ccc(-c2c(C#N)c(N)nc(Sc3ccccc3)c2C#N)cc1
[1]
  RUmax: 0%
[2]
  RUmax: 0%
[3]
  RUmax: 0%

## COC(=O)c1ccc(Sc2nc(N)c(C#N)c(-c3ccc(C(=O)OC)cc3)c2C#N)cc1
[1]
  RUmax: 0%
[2]
  RUmax: 0%
[3]
  RUmax: 0%

## N#Cc1c(N)nc(Sc2cccc(O)c2)c(C#N)c1-c1ccccc1
[1]
  RUmax: 70.3%
[2]
  RUmax: 37.6%
[3]
  RUmax: 60.6%

## N#Cc1c(N)nc(Sc2cccc(Cl)c2)c(C#N)c1-c1ccc(Cl)cc1
[1]
  RUmax: 119%
[2]
  RUmax: 56.5%
[3]
  RUmax: 52.3%

## N#Cc1c(N)nc(Sc2ccc(Cl)cc2)c(C#N)c1-c1ccccc1
[1]
  RUmax: 0%
[2]
  RUmax: 11.4%
[3]
  RUmax: 0%

## CS(=O)(=O)c1ccc(-c2c(C#N)c(N)nc(Sc3ccc(O)cc3)c2C#N)cc1
[1]
  RUmax: 0%
[2]
  RUmax: 0%
[3]
  RUmax: 0%

## COC(=O)c1ccc(-c2c(C#N)c(N)nc(Sc3ccc(C(=O)O)cc3)c2C#N)cc1
[1]
  RUmax: 5.9%
[2]
  RUmax: 0%
[3]
  RUmax: 8.5%

## CC(=O)Nc1ccc(Sc2nc(N)c(C#N)c(-c3cc(F)cc(F)c3)c2C#N)cc1
[1]
  RUmax: 0%
[2]
  RUmax: 0%
[3]
  RUmax: 0%

## COc1cccc(-c2c(C#N)c(N)nc(Sc3ccccc3)c2C#N)c1
[1]
  RUmax: 0%
[2]
  RUmax: 0%
[3]
  RUmax: 0%

## COC(=O)c1ccc(-c2c(C#N)c(N)nc(Sc3cccc(C(=O)OC)c3)c2C#N)cc1
[1]
  RUmax: 0%
[2]
  RUmax: 0%
[3]
  RUmax: 0%

## COC(=O)c1ccc(Sc2nc(N)c(C#N)c(-c3ccc(O)cc3)c2C#N)cc1
[1]
  RUmax: 0%
[2]
  RUmax: 0%
[3]
  RUmax: 0%

## COC(=O)c1ccc(Sc2nc(N)c(C#N)c(-c3ccccc3)c2C#N)cc1
[1]
  RUmax: 0%
[2]
  RUmax: 0%
[3]
  RUmax: 0%

## COC(=O)c1ccc(-c2c(C#N)c(N)nc(Sc3cccc(Cl)c3)c2C#N)cc1
[1]
  RUmax: 0%
[2]
  RUmax: 0%
[3]
  RUmax: 0%

## COc1cccc(-c2c(C#N)c(N)nc(Sc3cccc(Cl)c3)c2C#N)c1
[1]
  RUmax: 8.6%
[2]
  RUmax: 6.7%
[3]
  RUmax: 0%

## N#Cc1c(N)nc(Sc2ccccc2)c(C#N)c1-c1ccccc1
[1]
  RUmax: 0%
[2]
  RUmax: 0%
[3]
  RUmax: 0%

## COC(=O)c1cccc(Sc2nc(N)c(C#N)c(-c3ccccc3)c2C#N)c1
[1]
  RUmax: 125%
[2]
  RUmax: 26.8%
[3]
  RUmax: 33.2%

## COC(=O)c1ccc(-c2c(C#N)c(N)nc(Sc3ccc(NC(C)=O)cc3)c2C#N)cc1
[1]
  RUmax: 9.4%
[2]
  RUmax: 6.4%
[3]
  RUmax: 13.3%

## N#Cc1c(N)nc(Sc2ccccc2F)c(C#N)c1-c1cccc(O)c1
[1]
  RUmax: 17.2%
[2]
  RUmax: 9.2%
[3]
  RUmax: 18.8%

## CC(=O)Nc1ccc(Sc2nc(N)c(C#N)c(-c3c(F)cccc3F)c2C#N)cc1
[1]
  RUmax: 37.3%
[2]
  RUmax: 20%
[3]
  RUmax: 40.1%

## COc1ccc(-c2c(C#N)c(N)nc(Sc3cccc(Cl)c3)c2C#N)cc1
[1]
  RUmax: 0%
[2]
  RUmax: 0%
[3]
  RUmax: 0%

## N#Cc1c(N)nc(Sc2cccc(Cl)c2)c(C#N)c1-c1ccccc1
[1]
  RUmax: 0%
[2]
  RUmax: 0%
[3]
  RUmax: 0%

## CC(=O)c1ccc(-c2c(C#N)c(N)nc(Sc3ccc(O)cc3)c2C#N)cc1
[1]
  RUmax: 0%
[2]
  RUmax: 0%
[3]
  RUmax: 0%

## N#Cc1c(N)nc(Sc2ccc(O)cc2)c(C#N)c1-c1ccc(O)c(Cl)c1
[1]
  RUmax: 53.4%
[2]
  RUmax: 33.4%
[3]
  RUmax: 64.6%

Reference: ChEMBL document CHEMBL1147735, “Library design, synthesis, and screening: pyridine dicarbonitriles as potential prion disease therapeutics” (J Med Chem, 2006)
